Source: PMC2898448 (The Journal of Biological Chemistry, 2010)
“Also recorded” adds a separate entry of the source. Each block holds one molecule with its values, some of them ahead of it. No end group written: not given here. *: point of attachment. pNA = O=[N+]([O-])c1ccc(N*)cc1; Cbz = O=C(OCc1ccccc1)*

Columns and labels:
[1] = cited from earlier work; for side effects (in words): ref [18], [19]; for duration of action (in words): reference not given
[2] = system: apPEP (WT Aeromonus punctata PEP); test: apPEP enzyme kinetics with chromogenic/fluorescent substrate Z-Gly-Pro-pNA; assay type: biochemical
Summary of the method: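 Free pNA was read […] to give initial velocities. Km came from a Lineweaver-Burk plot over 31–500 μM substrate. kcat/Km was taken as Vo/SoEo at two or more substrate concentrations.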

DPP4 = details: ref [64]; cited from earlier work
PEP = details: ref [9]; cited from earlier work
[3] = system: apPEP (WT and D622N crystals); test: Crystal soaking with zPP; assay type: binding, Aeromonus punctata
Summary of the method: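 Native full-length WT or D622N apPEP (E. coli-expressed, Ni-affinity purified, thrombin-cleaved, SEC) crystallized at 14 °C with 20 mM MES pH 6.5 and PEG. Crystals were cryoequilibrated 1–2 days at 4 °C, soaked overnight at 4 °C, then glutaraldehyde vapour cross-linked for 4 h at 4 °C. Data were collected at 100 K; structures solved by molecular replacement, with inhibitor placed from difference maps.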

Molecule: N#C[C@@H]1CCCN1C(=O)CNC12CC3CC(CC(O)(C3)C1)C2 [Galvus]
side effects (in words) [1]: no significant negative side effects
duration of action (in words) [1]: act transiently

Molecule: N[C@@H](CC(=O)N1CCn2c(nnc2C(F)(F)F)C1)Cc1cc(F)c(F)cc1F [Januvia]
side effects (in words) [1]: no significant negative side effects
duration of action (in words) [1]: act transiently

kcat ([2]; 20 mM Tris-HCl (pH 8), 100 mM NaCl, 34 °C): 505 s⁻¹
kcat/Km ([2]; from initial rates, kcat/Km = Vo/SoEo, substrate 16–62 μM, pH 8, 34 °C): 623000 M⁻¹ s⁻¹
Molecule: Cbz-Gly-Pro-pNA

Molecule: IP10: DPP4 substrate
cleavage efficiency by DPP4 relative to GLP1 (in words) (DPP4): even higher efficiency than GLP1

Molecule: angiotensin I-II
cleavage by PEP (in words) (PEP): Cleavage

Molecule: benzyloxy-carbonyl-prolyl-prolinal [zPP]
contact with catalytic Ser538 (in words) ([3]; D622N-zPP structure): makes van der Waals contact with the aldehyde group of the inhibitor
conformational change induced by inhibitor (in words) ([3]; preformed native crystals soaked with 10 mM zPP overnight at 4 °C): inducing a conformational change from opened (red) to closed (blue) states; also recorded: induces large scale interdomain closure

Molecule: bradykinin: cleaved by PEP (RPPGFSPFR; Bradykinin; UniProt P01042 381-389, looked up)
cleavage by PEP (in words) (PEP): Cleavage

Molecule: gastrin-releasing peptide 3–27: DPP4 substrate (LPAGGGTVLTKMYPRGNHWAVGHLM; ends and bridges not checked; UniProt P07492 26-50, looked up, fragment)
cleavage efficiency by DPP4 relative to GLP1 (in words) (DPP4): even higher efficiency than GLP1

Molecule: neuropeptide Y: involved in neurogenic inflammation and blood pressure regulation
cleavage efficiency by DPP4 relative to GLP1 (in words) (DPP4): even higher efficiency than GLP1

Molecule: stromal cell-derived factor 1α
cleavage efficiency by DPP4 relative to GLP1 (in words) (DPP4): even higher efficiency than GLP1

B1: Mig: DPP4 substrate (protein, UniProt Q07325 23-125, looked up)
C-X-C motif chemokine 9: TPVVRKGRCSCISTNQGTIHLQSLKDLKQFAPSPSCEKIEIIATLKNGVQTCLNPDSADVKELIKKWEKQVSQKKKQKNGKKHQKKKVLKVRKSQRSRQKKTT
cleavage efficiency by DPP4 relative to GLP1 (in words) (DPP4): even higher efficiency than GLP1

B2: monocyte-derived chemokine: DPP4 substrate (protein, UniProt O00626 25-93, looked up)
C-C motif chemokine 22: GPYGANMEDSVCCRDYVRYRLPLRVVKHFYWTSDSCPRPGVVLLTFRDKEICADPRVPWVKMILNKLSQ
cleavage efficiency by DPP4 relative to GLP1 (in words) (DPP4): even higher efficiency than GLP1

B3: interferon-inducible T cell α: DPP4 substrate (protein, UniProt O14625 22-94, looked up)
C-X-C motif chemokine 11: FPMFKRGRCLCIGPGVKAVKVADIEKASIMYPSNNCDKIEVIITLKENKGQRCLNPKSKQARLIIKKVERKNF
cleavage efficiency by DPP4 relative to GLP1 (in words) (DPP4): even higher efficiency than GLP1
